Source: PubChem BioAssay (several laboratories)
This is a sample that favours compounds with a hit; in the whole collection about 1.8% have one here.
proCasp7 act – procaspase-7 activators, primary screen, counter-screen for procaspase-3 activator project, biochemical, absorbance, HTS, human | recombinant procaspase-7, Ac-DEVD-pNA absorbance 405 nm; D23A/D198A/D206A triple mutant, cannot self-cleave; scale: DMSO 0, 5 µM enzyme 100 | activation, % at 8.5 µM | actives 0.093% (n = 330,000) | Caspase-7 (Homo sapiens), P55210;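 active means percent activation above the screen-wide mean plus 3 SD, cut at about 25% in these data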
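System: Procaspase-7 triple mutant (PC-7 D3A); measure: % activation from two-timepoint absorbance difference, scaled to controls; times: 1 h compound preincubation, 2 h substrate cleavage, 25 °C; also added: Ac-DEVD-pNA substrate, 400 µM as added; measured by: Epi-absorbance of released pNA at 405 nm, two timepoints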
Apaf-1 inh – inhibitors of human Apaf-1 apoptosome, primary screen, biochemical, DEVD-Rh110 fluorescence, uHTS | inhibition, % at 20 µM | actives 0.71% (n = 330,000) | Apoptotic protease-activating factor 1 (Homo sapiens), O14727 | reconstituted apoptosome caspase-3 activity; active means inhibition of at least 40% at 20 µM;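 further: plate controls were DMSO wells for no effect and DEVD-CHO caspase inhibitor wells for full effect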
Target sequence (O14727 whole entry, looked up): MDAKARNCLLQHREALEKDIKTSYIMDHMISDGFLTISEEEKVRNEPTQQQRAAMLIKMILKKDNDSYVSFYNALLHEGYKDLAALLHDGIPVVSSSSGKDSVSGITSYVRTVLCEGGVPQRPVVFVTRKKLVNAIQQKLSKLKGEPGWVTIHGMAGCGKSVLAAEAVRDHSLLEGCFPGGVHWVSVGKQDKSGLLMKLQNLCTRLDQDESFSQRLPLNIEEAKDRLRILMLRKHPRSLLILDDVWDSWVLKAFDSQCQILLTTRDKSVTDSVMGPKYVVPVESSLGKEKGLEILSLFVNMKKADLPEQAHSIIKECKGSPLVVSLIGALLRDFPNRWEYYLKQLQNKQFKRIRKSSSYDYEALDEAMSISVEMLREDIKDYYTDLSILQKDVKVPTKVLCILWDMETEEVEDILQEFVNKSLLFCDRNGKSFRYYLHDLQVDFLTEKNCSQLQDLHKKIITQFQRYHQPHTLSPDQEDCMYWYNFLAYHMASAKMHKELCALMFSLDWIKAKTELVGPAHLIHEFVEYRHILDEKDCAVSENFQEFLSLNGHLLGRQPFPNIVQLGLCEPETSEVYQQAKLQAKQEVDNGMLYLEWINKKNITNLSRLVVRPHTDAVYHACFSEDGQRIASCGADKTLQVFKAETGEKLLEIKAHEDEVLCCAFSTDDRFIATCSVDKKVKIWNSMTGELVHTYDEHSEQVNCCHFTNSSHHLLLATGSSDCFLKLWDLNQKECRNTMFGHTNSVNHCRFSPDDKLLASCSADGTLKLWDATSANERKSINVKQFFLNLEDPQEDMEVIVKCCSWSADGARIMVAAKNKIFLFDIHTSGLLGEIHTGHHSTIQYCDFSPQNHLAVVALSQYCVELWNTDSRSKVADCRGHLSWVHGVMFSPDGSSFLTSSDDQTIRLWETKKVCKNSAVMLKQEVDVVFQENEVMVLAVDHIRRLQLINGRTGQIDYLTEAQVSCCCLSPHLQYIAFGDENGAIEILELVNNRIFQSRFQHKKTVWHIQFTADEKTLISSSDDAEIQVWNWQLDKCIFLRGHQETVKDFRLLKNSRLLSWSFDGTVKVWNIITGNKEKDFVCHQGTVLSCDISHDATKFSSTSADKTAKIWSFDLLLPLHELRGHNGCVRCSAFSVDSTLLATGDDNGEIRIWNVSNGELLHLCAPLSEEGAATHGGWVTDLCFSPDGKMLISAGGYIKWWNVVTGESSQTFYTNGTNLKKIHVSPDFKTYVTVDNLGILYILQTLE
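Assay system: Apoptosome proteins | Medium: pH 7.5 Hepes buffer with CHAPS, BSA, DTT | Also added: Cytochrome c and DEVD-Rh110 substrate | Times: 30 min plus 50 min, RT | Detection: Rhodamine 110 fluorescence at Ex 480/Em 540 nm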
EBNA-1 inhibitor – EBNA-1 DNA-binding inhibitors, primary screen, biochemical, fluorescence polarization; inhibition, % at 14.8 µM; actives 0.34% (n = 300,000); in the data active means inhibition above about 28%
ZTA DNA inh – counter-screen for EBNA-1 inhibitors: inhibitors of Epstein-Barr virus ZTA. actives 0.15% (n = 320,000). ZTA-DNA binding, fluorescence polarization. P03206. inhibition, % at 11 µM; in the data active means inhibition above about 33%
GSTO1 counter – inhibitors of recombinant GSTO1, primary screen, counter-screen for RBBP9 inhibitor project, biochemical, fluorescence polarization. inhibition, % at 5.96 µM. Glutathione S-transferase omega-1 (Homo sapiens), P78417. activity-based probe fluorescence polarization. actives 1.1% (n = 300,000). AID 1974, 2009;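 active means inhibition above the campaign mean inhibition plus 3 SD, cut at about 35% in these data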;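 further: 0% = GSTO1-1 with DMSO and 100% = wells lacking GSTO1-1 enzyme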
procasp3 activ – activators of human procaspase-3 D3A mutant, primary screen, biochemical, absorbance, PC-3 D3A mutant, single concentration | Caspase-3 (Homo sapiens), P42574 | recombinant procaspase-3 D3A, Ac-DEVD-pNA absorbance 405 nm | activation, % at 8.5 µM | actives 0.11% (n = 330,000) | AID 463141, 2010;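 active means activation above the mean of all tested compounds plus 3 SD, cut at about 21% in these data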;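 further: 0% = DMSO alone and 100% = DMSO wells spiked with extra 5 µM PC-3 D3A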
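Assay system: Procaspase-3 D3A mutant, all three cleavage aspartates alanine. Buffer or medium: Zinc-free HEPES saline buffer with Triton X-100. Times: 1 h compound preincubation, 2 h substrate hydrolysis at 25 °C. Measured by: 405 nm absorbance of p-nitroaniline, reads at 0 and 120 min. Read-out basis: percent activation relative to control range. Replicates: singlicate.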
GSTO1 confirm – GSTO1 inhibitor hit confirmation, counter-screen for RBBP9 inhibitor project, biochemical, fluorescence polarization, triplicate; actives 54% (n = 2,400); recombinant GSTO1, probe fluorescence polarization; inhibition, % at 5.96 µM; shares compounds with GSTO1 counter; AID 2176, 2009;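 active means inhibition above the primary screen's cutoff, its mean inhibition plus 3 SD, cut at about 35% in these data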;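 further: loss of polarization as inhibitors block binding of rhodamine sulfonate ester activity probe; 0% = GSTO1 with DMSO and 100% = wells lacking GSTO1 enzyme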
* hit, by the source's call.

How did CCOC(=O)/C(C#N)=C/c1c(Oc2cccc(C)c2)nc2c(C)cccn2c1=O do in these assays?
proCasp7 act: 6; Apaf-1 inh: 7; EBNA-1 inhibitor: -8; ZTA DNA inh: -8; GSTO1 counter: 2; procasp3 activ: 6

Results for N#C/C(=C(/O)CCl)c1nc2ccccc2[nH]1 ?
proCasp7 act: 2; Apaf-1 inh: -9; EBNA-1 inhibitor: 13; ZTA DNA inh: 17; GSTO1 counter: 84*; procasp3 activ: -1; GSTO1 confirm: 94*

Results for C=CCn1c(SCC(=O)Nc2sccc2C(N)=O)nc2ccc(Cl)cc2c1=O ?
proCasp7 act: 0; Apaf-1 inh: 19; EBNA-1 inhibitor: -6; ZTA DNA inh: -20; GSTO1 counter: 9; procasp3 activ: -6

What do the screens show for `Cc1nnc(NC(=O)c2cc(-c3ccncc3)nc3c(C)cccc23)s1`?
proCasp7 act: 3; Apaf-1 inh: 2; EBNA-1 inhibitor: 8; ZTA DNA inh: 13; GSTO1 counter: -11; procasp3 activ: -11

How did CCOC(=O)[C@@H]1[C@H]2COc3ccc(Br)cc3[C@@H]2N2C(=O)N(c3ccc(C)cc3)C(=O)[C@@]12C do in these assays?
proCasp7 act: 10; Apaf-1 inh: 18; procasp3 activ: -1

How did CC(=O)Oc1ccc2c(c1)Oc1cc(OC(C)=O)ccc1C21OC(=O)c2ccccc21 do in these assays?
proCasp7 act: 4; Apaf-1 inh: -259; EBNA-1 inhibitor: -2; ZTA DNA inh: -6; GSTO1 counter: 72*; procasp3 activ: 7; GSTO1 confirm: 84*

Results for Cc1ccsc1C=Nc1ccc(O)cc1 ?
proCasp7 act: -12; Apaf-1 inh: 94*; EBNA-1 inhibitor: -2; ZTA DNA inh: 38*; GSTO1 counter: 92*; procasp3 activ: -4; GSTO1 confirm: 37*

How did O=C(O)CSC1CC(=O)N(c2ccc(Cl)c(Cl)c2)C1=O (configuration not stated) do in these assays?
proCasp7 act: -18; Apaf-1 inh: 3; EBNA-1 inhibitor: -8; ZTA DNA inh: 0; GSTO1 counter: 5; procasp3 activ: -25

How did CC(C)c1nc(NCc2ccccc2)c(C#N)c2c1CCCC2 do in these assays?
proCasp7 act: -2; Apaf-1 inh: 7; EBNA-1 inhibitor: -9; ZTA DNA inh: 1; GSTO1 counter: 20; procasp3 activ: 3

What do the screens show for `CCC(C)C1=CC(=Nc2c(C)n(C)n(-c3ccccc3)c2=O)C=C(C(C)CC)C1=O` (configuration not stated)?
proCasp7 act: -2; Apaf-1 inh: 19; EBNA-1 inhibitor: 2; ZTA DNA inh: 0; GSTO1 counter: 9; procasp3 activ: -2

Results for COc1cc(C(C[N+](=O)[O-])c2c(C)cc3ccccn23)ccc1O (configuration not stated) ?
proCasp7 act: -8; Apaf-1 inh: 10; EBNA-1 inhibitor: -7; ZTA DNA inh: 8; GSTO1 counter: 39*; procasp3 activ: -14; GSTO1 confirm: 7

What do the screens show for `COc1ccccc1CNC(=O)COC(=O)c1ccc2c(=O)n3c(nc2c1)CCCCC3`?
proCasp7 act: -3; Apaf-1 inh: -5; ZTA DNA inh: 5; procasp3 activ: 0

What do the screens show for `N#CC(C#SN)=C1CCCCC1`?
proCasp7 act: -29; Apaf-1 inh: 0; EBNA-1 inhibitor: 15; ZTA DNA inh: -12; GSTO1 counter: 52*; procasp3 activ: -34; GSTO1 confirm: 34

What do the screens show for `COc1cccc(C(=O)NNC(=O)c2ccc3ccccc3c2O)c1`?
proCasp7 act: -1; Apaf-1 inh: 7; EBNA-1 inhibitor: -2; ZTA DNA inh: -14; GSTO1 counter: 45*; procasp3 activ: 0; GSTO1 confirm: 4
